The source made the active and inactive calls. No cut-off for these calls is given here.
What was measured:
[1] = Cytotoxicity against human HG23 cells assessed as cell viability at 10 uM after 3 days by tetrazolium dye based assay relative to control; conditions: read-out: Activity
Summary of the method: (§1)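 HG23 cells were treated with DMSO or compound for 3 days, at 10 μM for single-point testing or across a dose range for CC50. Viability was read with a tetrazolium salt (EZ-CYTOX) reagent. Values are means of the most representative triplicate experiment with standard deviations.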

[2] = tested on: Norovirus; experiment: Antiviral activity against human norovirus infected in human HG23 cells assessed as inhibition of viral replication at 10 uM after 3 days by qRT-PCR analysis relative to control; format: functional; design: scale not given: the % may be the effect or the level left
[3] = tested on: Norovirus; experiment: Antiviral activity against human norovirus infected in human HG23 cells assessed as inhibition of viral replication after 3 days by qRT-PCR analysis; format: functional, organism-based; conditions: HG23, 72 h
[4] = Cytotoxicity against human HG23 cells assessed as reduction in cell viability after 3 days by tetrazolium dye based assay; summary of the method: as §1
[5] = Therapeutic index, ratio of CC50 for cytotoxicity against human HG23 cells harboring human norovirus replicons to EC50 for antiviral activity against norovirus infected in human HG23 cells; format: toxicity, cell-based; conditions: read-out: Ratio CC50/EC50
[6] = tested on: Norovirus; experiment: Antiviral activity against human norovirus infected in HG23 cells assessed as inhibition of neomycin phosphotransferase protein expression after 3 days by Western blot analysis; format: functional, organism-based; conditions: HG23, 72 h
Summary of the method: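 HG23 replicon cells were given DMSO or increasing compound concentrations for 3 days. Whole-cell RIPA extracts were quantified by Bradford assay and equal protein amounts run on SDS-PAGE. Blots on PVDF were probed with rabbit anti-neomycin phosphotransferase (1:500), with anti-HSF-1 (1:1000) on blots. EC50 came from dose-response; values are means of a representative triplicate experiment.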

[7] = target: T1, Heat shock factor protein 1 (Homo sapiens) (UniProt Q00613); experiment: Activation of HSF-1 in human HG23 cells transfected with human norovirus after 72 hrs by dual-luciferase reporter gene assay; format: cell-based
T1 sequence (whole entry): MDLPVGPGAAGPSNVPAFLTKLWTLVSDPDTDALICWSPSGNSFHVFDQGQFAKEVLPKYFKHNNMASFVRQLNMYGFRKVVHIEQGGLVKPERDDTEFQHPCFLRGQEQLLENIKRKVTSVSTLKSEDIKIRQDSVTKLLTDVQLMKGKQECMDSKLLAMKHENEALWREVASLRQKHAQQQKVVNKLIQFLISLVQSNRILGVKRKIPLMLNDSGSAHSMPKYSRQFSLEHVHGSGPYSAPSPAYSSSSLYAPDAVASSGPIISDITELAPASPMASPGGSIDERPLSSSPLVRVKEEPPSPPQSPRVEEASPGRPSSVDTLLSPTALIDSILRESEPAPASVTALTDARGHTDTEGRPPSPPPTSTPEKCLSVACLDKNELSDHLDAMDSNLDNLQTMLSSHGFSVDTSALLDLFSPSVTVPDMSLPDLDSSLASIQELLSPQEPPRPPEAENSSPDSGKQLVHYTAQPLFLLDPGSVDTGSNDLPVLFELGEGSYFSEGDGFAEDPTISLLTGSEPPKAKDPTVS
Summary of the method: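 HG23 cells carrying the NV replicon were transfected with a Cignal finder reporter array and then given DMSO or 10 μM test compound for 72 h. Luciferase activity for each pathway was read with a dual-luciferase reagent.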

[8] = Metabolic stability in mouse liver microsomes assessed as compound remaining at 1 uM after 30 mins in absence of NADPH by LC-MS/MS analysis relative to control; format: ADME, Microsome; conditions: read-out: Stability
Summary of the method: (§2)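 Human or mouse liver microsomes (0.5 mg/ml) in 0.1 M phosphate buffer pH 7.4 were preincubated with compound at 1 μM for 5 min at 37 °C. An NADPH regeneration system was then added or omitted, and incubation continued 30 min at 37 °C. Reactions were stopped with acetonitrile containing internal standard. Parent compound remaining was measured by LC-MS/MS (C18 column, 0.1% formic acid water/acetonitrile).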

[9] = Metabolic stability in human liver microsomes assessed as compound remaining at 1 uM after 30 mins in absence of NADPH by LC-MS/MS analysis relative to control; format: ADME, Microsome; conditions: read-out: Stability; summary of the method: as §2
[10] = tested on: Norovirus GII.4; experiment: Inhibition of norovirus GII.4 RNA-dependent RNA polymerase using poly(C)RNA as substrate incubated for 10 mins and measured after 15 mins by picogreen staining based assay
Summary of the method: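 Recombinant human norovirus GII.4 Sydney 2012 RdRp (400 ng) was preincubated with compound (10 μM) or DMSO (0.5% v/v) for 10 min at 25 °C. It was then added to 5 μM rGTP, 6 μg/mL poly(C), 2.5 mM MnCl₂, 5 mM DTT, 0.01% BSA and 0.005% Tween 20 in 20 mM Tris-HCl pH 7.5. After 15 min at 25 °C, reactions were stopped with 10 mM EDTA and dsRNA quantified by PicoGreen fluorescence (ex 480/em 520). Two independent experiments were run in triplicate.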

[11] = Metabolic stability in human liver microsomes assessed as compound remaining at 1 uM preincubated for 5 mins followed by NADPH addition and measured after 30 mins by LC-MS/MS analysis relative to control; format: ADME, Microsome; conditions: read-out: Stability; summary of the method: as §2
[12] = Metabolic stability in mouse liver microsomes assessed as compound remaining at 1 uM preincubated for 5 mins followed by NADPH addition and measured after 30 mins in presence of NADPH relative to control; format: ADME, Microsome; conditions: read-out: Stability; summary of the method: as §2

Row | SMILES | viability at 72 h, 10 µM [1] [%] | Activity [2] [%] | other results
1 | C=Cc1c(OC)cc(/C=C/c2ccc(C(=O)O)cc2)cc1OC | 112 | 81.3 | 
2 | C=Cc1c(OC)cc(/C=C/c2ccc(C(=O)NCc3ccco3)cc2)cc1OC | 109 | 33.8 | 
3 | C=Cc1c(OC)cc(/C=C/c2ccccc2C(F)(F)F)cc1OC | 99.7 | 83.2 | 
4 | C=Cc1c(OC)cc(/C=C/c2ccc(C(=O)N3CCN(Cc4ccc(OC)cc4)CC3)cc2)cc1OC | 21.5 | 30.4 | 
5 | C[C@@]1(O)[C@H](O)[C@@H](CO)O[C@H]1n1ccc(N)nc1=O | 78.5 | 24.8 | EC50 [3]: 4 µM; CC50 at 72 h [4]: 12.2 µM; selectivity ratio [5]: 3.1; EC50 [6]: 4.8 µM; Activity [7]: Active
6 | CCc1c(OC)cc(/C=C/c2cc(OC)cc(OC)c2)cc1OC | 69.3 | 94 | 
7 | C=Cc1c(OC)cc(/C=C/c2ccc(C(=O)OCc3ccccc3)cc2)cc1OC | 106 | 134.9 | 
8 | C=Cc1c(OC)cc(/C=C/c2ccc(C(=O)NCCc3c[nH]c4ccccc34)cc2)cc1OC | 106 | 46.6 | 
9 | C=Cc1c(OC)cc(/C=C/c2cc(OC)cc(OC)c2)cc1OC | 99.6 | 43.4 | 
10 | C=Cc1c(OC)cc(/C=C/c2ccc(C(=O)NCCc3ccccc3)cc2)cc1OC | 99.7 | 28.4 | 
11 | COc1cc(/C=C/c2cc(OC)cc(OC)c2)cc(OC)c1 | 99.2 | 119 | 
12 | C=Cc1c(OC)cc(CCc2ccc(C(=O)N3CCN(Cc4ccc(C(F)(F)F)cc4)CC3)cc2)cc1OC | 77.3 | 132.1 | 
13 | C=Cc1c(OC)cc(/C=C\c2ccc(C(=O)N3CCN(Cc4ccc(C(F)(F)F)cc4)CC3)cc2)cc1OC | 90.9 | 64.9 | 
14 | C=Cc1c(OC)cc(/C=C/c2ccc(C(=O)N3CCN(C(C)C)CC3)cc2)cc1OC | 60.5 | 55.3 | 
15 | C=Cc1c(OC)cc(/C=C/c2ccc(C(=O)NCCc3ccncc3)cc2)cc1OC | 100 | 15.4 | EC50 [3]: 2 µM; CC50 at 72 h [4]: > 100 µM; remaining at 0.5 h, 1 µM [8]: 88.4%; remaining at 0.5 h, 1 µM [9]: 92.1%; selectivity ratio [5]: > 50; EC50 [6]: 0.71 µM; inhibition [10]: inactive; remaining at 0.5 h, 1 µM [11]: 20%; remaining at 0.5 h, 1 µM [12]: 67.7%
16 | C=Cc1c(OC)cc(/C=C/c2ccc(C(=O)NCCc3ccccn3)cc2)cc1OC | 96.3 | 13.5 | EC50 [3]: 1.44 µM; CC50 at 72 h [4]: > 100 µM; remaining at 0.5 h, 1 µM [8]: 83.1%; remaining at 0.5 h, 1 µM [9]: > 100%; selectivity ratio [5]: > 69; EC50 [6]: 1.97 µM; inhibition [10]: inactive; remaining at 0.5 h, 1 µM [11]: 44.1%; remaining at 0.5 h, 1 µM [12]: 38.3%
17 | COc1ccc(CCN(C)CCCC(C#N)(c2ccc(OC)c(OC)c2)C(C)C)cc1OC (stereo not given) [VERAPAMIL] |  |  | remaining at 0.5 h, 1 µM [11]: 13.6%
18 | C=Cc1c(OC)cc(/C=C/c2ccc(OCOC)cc2)cc1OC | 97.5 | 165.7 | 
19 | C=Cc1c(OC)cc(/C=C/c2ccc(C(=O)N3CCN(Cc4ccc(F)cc4)CC3)cc2)cc1OC | 55.7 | 12.1 | 

Row | SMILES | viability at 72 h, 10 µM [1] [%] | Activity [2] [%] | other results
20 | Brc1ccc(/C=C/c2ccccc2)cc1 | 130 | 54.5 | 
21 | C=Cc1c(OC)cc(/C=C/c2ccc(C(=O)NCCc3ccc(O)cc3)cc2)cc1OC | 103 | 40.8 | 
22 | C=Cc1ccc(/C=C/c2cc(OC)cc(OC)c2)cc1 | 138 | 77.1 | 
23 | OCCc1ccc(/C=C/c2ccccc2)cc1 | 101 | 43.2 | 
24 | C=Cc1c(OC)cc(/C=C/c2ccc(C(=O)OCc3ccc(F)cc3)cc2)cc1OC | 101 | 36 | 
25 | C=Cc1ccc(/C=C/c2ccccc2)cc1 | 102 | 26.5 | 
26 | C=CCNC(=O)c1ccc(/C=C/c2cc(OC)c(C=C)c(OC)c2)cc1 | 91.6 | 62.4 | 
27 | C#CCOC(=O)c1ccc(/C=C/c2cc(OC)c(C=C)c(OC)c2)cc1 | 103 | 71.3 | 
28 | C=Cc1c(OC)cc(/C=C/c2ccc(F)cc2)cc1OC | 93.2 | 38.4 | 
29 | C=Cc1c(OC)cc(/C=C/c2ccc(C(=O)N3CCN(CCO)CC3)cc2)cc1OC | 93.3 | 110.4 | 
30 | COc1cc(/C=C/c2cc(OC)c(CCO)c(OC)c2)cc(OC)c1 | 99.8 | 272.8 | 
31 | C=Cc1c(OC)cc(/C=C/c2ccc(C(=O)Nc3ccc(C(F)(F)F)cc3)cc2)cc1OC | 92.5 | 70.8 | 
32 | C=Cc1c(OC)cc(/C=C/c2ccc(C(F)(F)F)cc2)cc1OC | 97.5 | 19.4 | EC50 [3]: 4.4 µM; CC50 at 72 h [4]: > 10 µM; selectivity ratio [5]: > 2.2; EC50 [6]: 8 µM
33 | C=Cc1c(OC)cc(/C=C/c2ccc(C(=O)OCc3ccc(C(F)(F)F)cc3)cc2)cc1OC | 109 | 58.4 | 
34 | C=Cc1c(OC)cc(/C=C/c2cccc(C(F)(F)F)c2)cc1OC | 98.4 | 66.6 | 
35 | COc1cc(/C=C/c2cc(OC)c(Br)c(OC)c2)cc(OC)c1 | 99.7 | 184.9 | 
36 | C=Cc1c(OC)cc(/C=C/c2ccc(C(=O)OC)cc2)cc1OC | 111 | 58.2 | 
37 | COc1cc(/C=C/c2cc(O)c(CCO)c(O)c2)cc(OC)c1 | 99 | 200.8 | 
